Measured values reported in ChEMBL document CHEMBL1152799, “Mixed kappa/mu opioid receptor agonists: the 6 beta-naltrexamines” (J Med Chem, 2009).
Activity calls are given as the source filed them. The rule behind the calls is not given here.

How the values were obtained:
[1] = target: Mu-type opioid receptor (Rattus norvegicus) (UniProt P33535); experiment: Agonist activity at rat mu opioid receptor expressed in rat C6 cell membrane assessed as stimulation of [35S]GTPgammaS binding relative to DAMGO; type: functional, cell membranes
Procedure, shortened: (§1)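 Membranes from CHOκ (human KOR, grown in DMEM-F12) or C6μ (rat MOR, DMEM) cells, 20 μg, incubated 60 min at 25 °C in 20 mM Tris-HCl pH 7.4, 5 mM MgCl2, 100 mM NaCl, 2.2 mM fresh DTT, 30 μM GDP, 0.1 nM [35S]GTPγS with compound; filtered on GF/C, scintillation counting; efficacy versus U69593 (KOR) or DAMGO (MOR); mean ± SEM of three experiments.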

[2] = target: T1, Kappa-type opioid receptor (Homo sapiens, UniProt P41145); experiment: Agonist activity at human kappa opioid receptor expressed in CHO cell membrane assessed as stimulation of [35S]GTPgammaS binding; type: functional, cell membranes; procedure, shortened: as §1
Mu-type opioid receptor [3] = target: T2, Mu-type opioid receptor (Rattus norvegicus, UniProt P33535); experiment: Agonist activity at rat mu opioid receptor expressed in rat C6 cell membrane assessed as stimulation of [35S]GTPgammaS binding; type: functional, cell membranes; procedure, shortened: as §1
[4] = target: T1, Kappa-type opioid receptor; experiment: Displacement of [3H]diprenorphine from human kappa opioid receptor expressed in CHO cell membrane by liquid scintillation and luminescence counter
[5] = target: T1, Kappa-type opioid receptor; experiment: Agonist activity at human kappa opioid receptor expressed in CHO cell membrane assessed as stimulation of [35S]GTPgammaS binding relative to U69593; type: functional, cell membranes; procedure, shortened: as §1
Mu-type opioid receptor [6] = target: T2, Mu-type opioid receptor; experiment: Displacement of [3H]diprenorphine from rat mu opioid receptor expressed in rat C6 cell membrane by liquid scintillation and luminescence counter
[7] = target: Mu-type opioid receptor (Rattus norvegicus) (UniProt P33535); experiment: Antagonist activity at rat mu opioid receptor expressed in rat C6 cell membrane assessed as DAMGO-stimulated of [35S]GTPgammaS binding; type: functional, cell membranes
Procedure, shortened: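 C6 glioma membranes with stably expressed rat MOR; antagonism of DAMGO-stimulated [35S]GTPγS binding reported as Ke; incubation 60 min, 25 °C, in Tris-HCl pH 7.4 with MgCl2, NaCl, DTT, 30 μM GDP, 0.1 nM [35S]GTPγS; filtration and scintillation read-out.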

Mu-type opioid receptor (Rattus norvegicus), sequence (P33535 whole entry): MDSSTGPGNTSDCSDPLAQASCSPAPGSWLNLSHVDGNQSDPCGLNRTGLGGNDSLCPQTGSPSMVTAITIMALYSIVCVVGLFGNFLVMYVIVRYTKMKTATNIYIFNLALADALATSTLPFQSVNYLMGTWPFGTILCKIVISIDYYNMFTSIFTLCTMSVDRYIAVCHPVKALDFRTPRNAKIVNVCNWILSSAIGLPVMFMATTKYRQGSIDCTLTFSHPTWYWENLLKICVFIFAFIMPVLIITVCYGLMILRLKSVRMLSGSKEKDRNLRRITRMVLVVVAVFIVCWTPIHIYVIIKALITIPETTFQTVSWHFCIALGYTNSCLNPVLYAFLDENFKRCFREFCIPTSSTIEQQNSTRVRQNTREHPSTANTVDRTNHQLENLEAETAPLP
T2 sequence (P33535 whole entry): as above
T1 sequence (P41145 whole entry): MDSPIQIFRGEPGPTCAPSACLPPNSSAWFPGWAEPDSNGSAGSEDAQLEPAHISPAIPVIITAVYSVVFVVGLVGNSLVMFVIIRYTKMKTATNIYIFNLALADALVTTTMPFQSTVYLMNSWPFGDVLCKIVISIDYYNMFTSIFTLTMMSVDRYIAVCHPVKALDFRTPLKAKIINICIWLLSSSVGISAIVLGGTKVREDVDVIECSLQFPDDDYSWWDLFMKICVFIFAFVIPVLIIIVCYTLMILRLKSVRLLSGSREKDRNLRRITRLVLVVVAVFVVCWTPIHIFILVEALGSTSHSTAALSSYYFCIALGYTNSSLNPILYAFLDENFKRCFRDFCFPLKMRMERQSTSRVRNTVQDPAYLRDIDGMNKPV

| SMILES | Activity [1] | EC50 [2] [nM] | EC50 (Mu-type opioid receptor [3]) [nM] | Ki [4] [nM] | Activity [5] [%] | Ki (Mu-type opioid receptor [6]) [nM] | Ke [7] [nM] |
| --- | --- | --- | --- | --- | --- | --- | --- |
| O=C(/C=C/c1ccccc1)N[C@@H]1CC[C@@]2(OCc3ccccc3)[C@H]3Cc4ccc(O)c5c4[C@@]2(CCN3CC2CC2)[C@H]1O5 | 19% | 0.78 | 2 | 0.86 | 97 | 0.16 |  |
| O=C(/C=C/c1ccccc1)N[C@@H]1CC[C@@]2(OC(=O)c3ccccc3)[C@H]3Cc4ccc(O)c5c4[C@@]2(CCN3CC2CC2)[C@H]1O5 | inactive | 9.8 |  | 1.1 | 26 | 0.42 | 0.41 |
| O=C(/C=C/c1ccccc1[N+](=O)[O-])N[C@@H]1CC[C@@]2(O)[C@H]3Cc4ccc(O)c5c4[C@@]2(CCN3CC2CC2)[C@H]1O5 | 6.7% | 1.9 | 0.69 | 0.3 | 81 | 0.35 |  |
| CC(=O)O[C@@]12CC[C@@H](NC(=O)/C=C/c3ccccc3)[C@@H]3Oc4c(O)ccc5c4[C@@]31CCN(CC1CC1)[C@@H]2C5 | 19% | 2.4 | 1 | 0.59 | 97 | 0.21 |  |
| COc1ccccc1/C=C/C(=O)N[C@@H]1CC[C@@]2(O)[C@H]3Cc4ccc(O)c5c4[C@@]2(CCN3CC2CC2)[C@H]1O5 | 21% |  |  |  | 105 |  |  |
| O=C(/C=C/c1ccccc1)N[C@@H]1CC[C@@]2(OC(=O)Cc3ccccc3)[C@H]3Cc4ccc(O)c5c4[C@@]2(CCN3CC2CC2)[C@H]1O5 | 41% | 0.49 | 1.3 | 0.26 | 76 | 0.28 |  |
| C=CCO[C@@]12CC[C@@H](NC(=O)/C=C/c3ccccc3)[C@@H]3Oc4c(O)ccc5c4[C@@]31CCN(CC1CC1)[C@@H]2C5 | 39% | 0.079 | 0.6 | 0.12 | 120 | 0.25 |  |
| O=C(/C=C/c1ccccc1Cl)N[C@@H]1CC[C@@]2(O)[C@H]3Cc4ccc(O)c5c4[C@@]2(CCN3CC2CC2)[C@H]1O5 | 17% | 0.4 | 12 | 0.27 | 97 | 0.079 |  |
| O=C(/C=C/c1cccc([N+](=O)[O-])c1)N[C@@H]1CC[C@@]2(O)[C@H]3Cc4ccc(O)c5c4[C@@]2(CCN3CC2CC2)[C@H]1O5 | 20% | 0.12 | 0.18 | 0.36 | 100 | 0.11 |  |
| O=C(/C=C/c1ccccc1)N[C@@H]1CC[C@@]2(O)[C@H]3Cc4ccc(O)c5c4[C@@]2(CCN3CC2CC2)[C@H]1O5 | 21% | 0.12 | 1.8 | 0.043 | 100 | 0.17 |  |
